PLK1 inh = human PLK1 kinase inhibitors, primary screen, biochemical, TR-FRET. recombinant PLK1 kinase, TR-FRET peptide phosphorylation. inhibition, % at 10 µM. actives 0.53% (n = 97,000). AID 619, 2007. Serine/threonine-protein kinase PLK1 (Homo sapiens), P53350;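 active means inhibition of 50% or more in the single-concentration screen; inactive means inhibition below 50%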;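 further: 0% = DMSO max control and 100% = H-89 dihydrochloride min control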
Target sequence (P53350 whole entry, looked up): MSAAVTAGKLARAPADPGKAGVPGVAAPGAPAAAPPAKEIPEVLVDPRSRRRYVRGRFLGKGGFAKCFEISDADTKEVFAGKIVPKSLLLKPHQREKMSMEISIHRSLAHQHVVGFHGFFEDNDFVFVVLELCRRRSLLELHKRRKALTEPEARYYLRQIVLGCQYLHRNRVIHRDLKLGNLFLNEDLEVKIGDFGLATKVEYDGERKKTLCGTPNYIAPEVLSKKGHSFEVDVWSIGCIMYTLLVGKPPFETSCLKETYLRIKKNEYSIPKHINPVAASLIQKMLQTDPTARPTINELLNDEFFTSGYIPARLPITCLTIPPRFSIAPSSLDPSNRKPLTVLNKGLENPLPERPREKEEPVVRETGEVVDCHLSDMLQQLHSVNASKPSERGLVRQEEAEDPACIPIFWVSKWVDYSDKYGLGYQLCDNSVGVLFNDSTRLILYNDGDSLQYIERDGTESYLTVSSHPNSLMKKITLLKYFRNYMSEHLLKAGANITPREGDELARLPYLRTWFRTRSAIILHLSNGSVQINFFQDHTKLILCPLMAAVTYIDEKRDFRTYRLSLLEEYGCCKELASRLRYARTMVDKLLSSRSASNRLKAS
PLAP activator = PLAP enzyme activators, biochemical, luminescence, HTS; AID 696, 2007; purified PLAP enzyme, luminescent substrate read-out; stronger effect = higher value; actives 1.2% (n = 96,000); activation fold at 20 µM; in the data active means activation fold above about 2
PLK1 PBD inh = Plk1 polo box domain binding inhibitors, primary screen, biochemical, fluorescence polarization. inhibition, %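 (tested at about 20 µM)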. Serine/threonine-protein kinase PLK1 (Homo sapiens), P53350. actives 0.13% (n = 97,000). Plk1 PBD phosphopeptide binding. AID 693, 2007; in the data active means inhibition above about 34%, passing the limit was not always enough
PTPN22 inh 2 = PTPN22 phosphatase inhibitors, primary screen, biochemical, DiFMUP fluorescence, 2 µM | actives 0.21% (n = 96,000) | inhibition, % at 2 µM | recombinant LYP catalytic domain | Tyrosine-protein phosphatase non-receptor type 22 (Homo sapiens), Q9Y2R2;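 active means inhibition at 2 µM at or above a set limit, the screen mean plus 3 SD, cut at about 24% in these data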;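 further: 0% = DMSO with enzyme and 100% = enzyme fully blocked by orthovanadate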
Rev-RRE block = HIV-1 Rev-RRE binding inhibitors, primary screen, biochemical, FRET, protein-RNA interaction; inhibition, % at 8 µM; actives 0.79% (n = 97,000); P05866; Rev peptide-RRE RNA binding;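 active means inhibition above the screen-wide mean plus 3 SD, cut at about 35% in these data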;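 further: 0% = median DMSO wells and 100% = median Neomycin B control wells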
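Test system: Cy5-tagged RRE RNA duplex with fluorescein-tagged Rev peptide | Read-out: % inhibition of FRET ratio versus controls | Probe or stimulus: Labelled Rev peptide | Incubation: 5 min RNA-compound premix plus 15 min binding step, 25 °C | Technique: FRET fluorescence readout | Benchmarks: DMSO low control, neomycin B high control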
PTPN22 act = LYP phosphatase activators, primary screen, biochemical, DiFMUP fluorescence, 2 µM; Tyrosine-protein phosphatase non-receptor type 22 (Homo sapiens), Q9Y2R2; recombinant LYP; 0 = plate median, 100 = signal doubled; actives 0.11% (n = 96,000); activation, % at 2 µM;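 active means activation at 2 µM above a set limit, the mean plus 5 SD, cut at about 37% in these data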
Numbers without * were called inactive; x = no result given; [ ] = another dose, or the depositor's remark. Most compounds without a hit are left out; they make up all but 2.7% or so of the library.

SMILES	PLK1 inh	PLAP activator	PLK1 PBD inh	PTPN22 inh 2	Rev-RRE block	PTPN22 act
Cc1ccn2cc(CNC(=O)c3cccs3)nc2c1	-4	1	43	-5	3	4
Cc1cc(C)n(-c2ccc(Cl)c(C(=O)OCC(N)=O)n2)n1	-2	1	17	1	3	0
O=C(CSc1ncn[nH]1)N(C1CCCCC1)C1CCCCC1	1	2*	-11	9	10	-8
O=C(Nc1nnc(-c2ccc(Cl)cc2)o1)NC1CCCCC1	-11	1	-5	-7	6	7
CCN(CC)CCOC(=O)c1cccc(Cl)c1	-20	1.3	27	1	3	-1
O=S(=O)(Nc1nc2ccccc2[nH]1)c1ccc(Cl)cc1	61*	1	12	3	1	-5
Cn1ncc([N+](=O)[O-])c1C(=O)Nc1nc2ccccc2n1CCN1CCCCC1	-12	1.6	7	-10	-2	11
CCOc1ccc(S(=O)(=O)NCc2ccccn2)cc1	-1	2*	18	-8	11	9
COCCn1c(CN2CCN(C)CC2)nc2c1c(=O)n(C)c(=O)n2C	66*	1	-23	x	0	x
NC1=NC2(CCN(Cc3ccccc3)CC2)n2c(nc3ccccc32)N1	4	2.6*	-16	3	-5	-5
CCC(=O)c1ccc(N2CCOCC2)c(F)c1	-13	x	14	13	5	-13
Cc1cc2c(cc1C)NC(c1c(C)n(C)n(-c3ccccc3)c1=O)C1=C(CC(C)(C)CC1=O)N2 (stereo not given)	-8	1.3	4	6	107*[fluorescence artefact?]	-4
O=C(NCc1ccco1)c1nc2c(nnn2Cc2cccc(Cl)c2)c(=O)[nH]1	-7	1.4	-6	-13	9	10
Cc1ccc(Cn2nnc3c(=O)[nH]c(C(=O)NCc4ccco4)nc32)cc1	x	2*	x	x	x	x
Cc1nn(C)c(C)c1S(=O)(=O)N(CC(=O)NC1CCCCCC1)c1ccc(C(C)C)cc1	-11	0.8	-8	-1	6	0
CCOC(=O)CNC(=O)CSc1nc2nc(C)c(Br)cc2[nH]1	2	2.3*	5	-6	1	4
CN1CC=C2C(C#N)=C(N)C(C#N)(C#N)C(CCc3ccccc3)C2C1 (stereo not given)	x	1	x	x	x	x
c1cc2cn[nH]c2cc1NC1CCCCCC1	-4	1.2	8	2	4	-3
COc1ccc(Br)cc1CN1CCCC(C(=O)N2CCCCCC2)C1 (stereo not given)	-1	1.3	-19	-5	11	2
C=CCNC(=O)c1c(N)n(-c2cccc(S(N)(=O)=O)c2)c2nc3ccccc3nc12	-14	1.8	-21	9	5	-9
CC1=CCC2C(=O)N(CCc3c[nH]c4ccccc34)C(=O)C2C1 (stereo not given)	-9	x	12	-6	2	6
CN1C(=O)c2oc3ccccc3c(=O)c2C1c1ccccn1 (stereo not given)	-13	0.9	-4	6	13	-10
CCc1c(C)sc(NC(=O)c2cc(C)no2)c1C#N	-20	0.9	4	3	8	-4
CCS(=O)(=O)N1Cc2ccccc2CC1C(=O)NCC12CC3CC(CC(C3)C1)C2 (stereo not given)	-11	1.7	-7	-4	4	2
Cc1ccc(NC(=O)/C(C#N)=C/c2ccc(C)s2)c(C)c1	-9	0.9	-20	6	37*	-6
COc1ccc(S(=O)(=O)N2CCN(C(=O)NCc3ccccc3)CC2)cc1	-17	1	-9	14	7	-11
COc1ccc2c(c1OC)C(=O)OC2CC(=O)c1ccc(O)c(O)c1 (stereo not given)	16	x	4	7	7	-6
COc1ccc(NC(=O)CSc2nc3ncccc3[nH]2)cc1OC	48	2*	28	-6	2	9
N#CC(c1cccc(C(F)(F)F)c1)(c1ncc(C(F)(F)F)cc1Cl)N1CCOCC1 (stereo not given)	-13	1.2	17	40*	6	-38

High-throughput results: PubChem BioAssay, several laboratories
